From ChEMBL document CHEMBL3286279, “The synthesis and biological evaluation of new DNA-directed alkylating agents, phenyl N-mustard-4-anilinoquinoline conjugates containing a urea linker” (Eur J Med Chem, 2014) come the findings set out here.

A short description of experiment [1]: Cytotoxicity against human H1299 cells after 72 hrs by AlamarBlue assay. In kind it is functional, cell-based. Particulars: NCI-H1299, 72 h. Summed up:
(§1)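 Growth inhibition read by alamarBlue. After reagent addition, plates were held 6 h at 37 °C and absorbance read at 570 and 600 nm. IC50 was derived from dose-response curves over 6 or 7 drug concentrations by the median-effect method. Values are mean and STDEV of three to six independent experiments.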

Experiment [2] has as its system NCI-H460. The experiment is described as follows: Induction of apoptosis in human H460 cells assessed as late apoptotic cells at 2 uM after 72 hrs using Annexin V/propidium iodide staining by flow cytometry (reference value: 7%). In kind it is functional. In general terms: A flow cytometer gives signals particle by particle.
The subject of experiment [3] is NCI-H460. The experiment can be described thus: Induction of apoptosis in human H460 cells assessed as necrotic cells at 2 uM after 72 hrs using Annexin V/propidium iodide staining by flow cytometry (reference value: 0.6%). In kind it is functional.
For experiment [4], the system named is NCI-H460. The experiment can be described thus: Induction of apoptosis in human H460 cells assessed as necrotic cells at 2 uM after 48 hrs using Annexin V/propidium iodide staining by flow cytometry (reference value: 0.6%). In kind it is functional.
In experiment [5] the test system is NCI-H460. The experiment can be described thus: Induction of apoptosis in human H460 cells assessed as early apoptotic cells at 2 uM after 72 hrs using Annexin V/propidium iodide staining by flow cytometry (reference value: 2%). It counts as functional.
Experiment [6] relates to PC-3. The experiment can be described thus: Cytotoxicity against human PC3 cells after 72 hrs by AlamarBlue assay. It counts as functional, cell-based. Conditions: PC-3, 72 h. Summed up: as §1
Experiment [7] relates to NCI-H460. The experiment can be described thus: Induction of apoptosis in human H460 cells assessed as late apoptotic cells at 2 uM after 24 hrs using Annexin V/propidium iodide staining by flow cytometry (reference value: 7%). In kind it is functional.
In experiment [8] the test system is CCRF-CEM. The experiment is described as follows: Ratio of IC50 for human vinblastine-resistant CCRF-CEM cells to IC50 for human CCRF-CEM cells. It counts as functional. The procedure, abridged: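 Ratio of alamarBlue IC50 values, determined in the CCRF-CEM/VBL vinblastine-resistant subline and in the parental CCRF-CEM line.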
Experiment [9] concerns CCRF-CEM. The experiment is described as follows: Cytotoxicity against human CCRF-CEM cells after 72 hrs by AlamarBlue assay. In kind it is functional, cell-based. The procedure, abridged: as §1
(Alamar Blue is a resazurin reagent that responds to reducing activity.)

The test system of experiment [10] is NCI-H460. The experiment can be described thus: Induction of apoptosis in human H460 cells assessed as necrotic cells at 2 uM after 24 hrs using Annexin V/propidium iodide staining by flow cytometry (reference value: 0.6%). It counts as functional.
Experiment [11] in a line: Cell cycle arrest in human H460 cells assessed as accumulation at sub-G1 phase at 2 uM after 24 hrs using propidium iodide staining by flow cytometry. In kind it is functional, cell-based. Conditions: NCI-H460. The procedure, abridged:
(§2)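 H460 cells exposed to 0.25, 0.5, 1 or 2 µM for 24 h, then stained with […] propidium iodide in PBS with 0.1 mg/mL RNase A and 1% Triton X-100. DNA content and phase distribution read by flow cytometry. Values are the mean of 3 independent experiments.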

The subject of experiment [12] is CCRF-CEM. The experiment can be described thus: Cytotoxicity against human vinblastine-resistant CCRF-CEM cells after 72 hrs by AlamarBlue assay. It counts as functional, cell-based. The procedure, abridged: as §1
In experiment [13] the test system is NCI-H460. The experiment is described as follows: Induction of apoptosis in human H460 cells assessed as late apoptotic cells at 2 uM after 48 hrs using Annexin V/propidium iodide staining by flow cytometry (reference value: 7%). In kind it is functional.
Experiment [14] relates to NCI-H460. The experiment can be described thus: Induction of apoptosis in human H460 cells assessed as early apoptotic cells at 2 uM after 24 hrs using Annexin V/propidium iodide staining by flow cytometry (reference value: 2%). In kind it is functional.
A short description of experiment [15]: Cytotoxicity against human H460 cells after 72 hrs by AlamarBlue assay. It counts as functional, cell-based. Particulars: NCI-H460, 72 h. The procedure, abridged: as §1
For experiment [16], the system named is NCI-H460. The experiment is described as follows: Induction of apoptosis in human H460 cells assessed as early apoptotic cells at 2 uM after 48 hrs using Annexin V/propidium iodide staining by flow cytometry (reference value: 2%). It counts as functional.
Experiment [17] in a line: Cell cycle arrest in human H460 cells assessed as accumulation at G1 phase after 24 hrs using propidium iodide staining by flow cytometry. It counts as functional, cell-based. Particulars: NCI-H460. The procedure, abridged:
as §2

Experiment [18] is described as follows: Cell cycle arrest in human H460 cells assessed as accumulation at G2/M phase after 24 hrs using propidium iodide staining by flow cytometry. In kind it is functional, cell-based. Particulars: NCI-H460. Summed up: as §2
The test system of experiment [19] is HCT-116. The experiment is described as follows: Cytotoxicity against human HCT116 cells after 72 hrs by AlamarBlue assay. In kind it is functional, cell-based. Particulars: HCT-116, 72 h. Summed up:
as §1

The pIC50 is −log10 of the IC50, conventionally taken in molar units. Read a high pIC50 as a low IC50.

pIC50: −log10 of the molar value. Activity calls are given as the source filed them. The rule behind the calls is not given here.

Regarding `Cc1cc(Nc2cccc(Br)c2)c2cc(NC(=O)Nc3ccc(N(CCCl)CCCl)cc3)ccc2n1`, the pIC50 was 6.11 in [1]; 5.85 in [6]; 6.34 in [9]; 5.28 in experiment [12]; 5.93 in experiment [15]; 6.31 in experiment [19]. The Activity in experiment [2] stood at 65.5%; in [3], 9.8%; in experiment [4] it was 21.8%; in [5] it was 3.7%; in experiment [7], 16.7%; in [10], 4.3%. The Activity in experiment [13] is 32.6%; in [14], 3.7%; in experiment [16], 1.4%; in [17] it was “Dose-dependent effect”; in experiment [18], “Dose-dependent effect”. Also, in experiment [8], the “Ratio IC50” value was 11.28. The result in experiment [11] was Active.
